Assay outcomes as filed in PubChem.
OXTR ag = activates the human oxytocin receptor; hit rate 0.32% among 320,000; activation, % at 3 µM; CHO-OTR cells, Fluo-8 calcium fluorescence; normalized: DMSO 0%, oxytocin 100%; P30559; AID 2435;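 active = activation above the mean of all tested compounds plus 3 SD, cutoff set per screening run, cut at about 20% in these data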;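 note: peak over basal fluorescence ratio from a 100 s FLIPR kinetic read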
Target sequence (P30559 whole entry, looked up): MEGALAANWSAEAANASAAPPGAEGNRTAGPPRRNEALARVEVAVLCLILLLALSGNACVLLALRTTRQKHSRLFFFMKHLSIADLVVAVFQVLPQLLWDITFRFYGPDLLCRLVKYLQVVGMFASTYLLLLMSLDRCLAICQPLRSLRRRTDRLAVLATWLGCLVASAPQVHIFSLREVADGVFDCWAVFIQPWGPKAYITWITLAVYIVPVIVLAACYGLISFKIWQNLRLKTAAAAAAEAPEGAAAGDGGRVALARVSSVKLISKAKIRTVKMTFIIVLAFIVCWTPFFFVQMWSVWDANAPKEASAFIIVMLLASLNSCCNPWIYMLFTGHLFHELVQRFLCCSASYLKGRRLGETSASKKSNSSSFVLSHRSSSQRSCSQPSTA
TAAR1 agonist = agonists of human TAAR1 | CHO RD-HGA16 TAAR1, Fluo-8 calcium fluorescence; vehicle wells 0%, saturating PEA agonist 100% | hit rate 0.99% among 360,000 | activation, % at 3 µM | Q96RJ0;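 active = activation above the mean activation of all test compounds in the run plus 3 SD, cut at about 38% in these data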
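Benchmarks: low control DMSO, high control PEA (EC100); System: CHO RD-HGA16 cells carrying human TAAR1 plus Gα16; Detection: Fluo-8 fluorescence, 5 s baseline then 140 s kinetic read; Schedule: 17-24 h plating, Fluo-8 75 min 37 °C, 30 min RT; Read-out basis: % activation from peak over basal fluorescence ratio, DMSO-to-PEA scaled.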
V1R ag counter = counter-screen for oxytocin receptor agonists: human V1a receptor agonists | P37288 | CHO-V1R cells, Fluo-8 calcium fluorescence, agonist mode; 0% DMSO, 100% 3 nM vasopressin | activation, % at 3 µM | hit rate 0.25% among 320,000 | AID 2797;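 active = activation above the mean activation of all tested compounds plus 3 SD, per screening run, cut at about 20% in these data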;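 note: signal is peak over basal fluorescence ratio across a 100 second FLIPR read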
TAAR1 antagonist = antagonists of human TAAR1 | Q96RJ0 | CHO RD-HGA16 TAAR1, Fluo-8 calcium fluorescence, antagonist | inhibition, % at 3 µM | hit rate 1.5% among 360,000;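 active = inhibition above a per-plate cutoff, the mean inhibition of test compounds on that plate plus 3 SD, cut at about 49% in these data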;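 note: 0% = DMSO plus EC80 beta-PEA response and 100% = DMSO alone without agonist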
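Test system: CHO RD-HGA16 cells bearing hTAAR1 | Reagent: β-PEA, EC80 | Compound dosing: 3 µM, single point | Schedule: Dye loading 75 min at 37 °C, then 30 min room temperature | Signal: Calcium fluorescence with Fluo-8 | Evaluation: Percent inhibition of PEA-evoked calcium signal, max/basal emission ratio | Control set: DMSO-only wells and EC80 β-PEA-stimulated wells | Repeats: Singlicate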
OXTR potentiate = potentiators of human oxytocin receptor; CHO-OTR cells, Fluo-8 calcium fluorescence, potentiator mode; 0% = oxytocin EC15, 100% = EC100; AID 2445; P30559; hit rate 0.061% among 320,000; activation, % at 3 µM;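 active = activation above that plate's cutoff, the mean activation of tested compounds plus 3 SD, cut at about 6.6% in these data, passing the limit was not always enough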;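 note: 100% uses oxytocin at 75 nM as the full agonist control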
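Dosing: Single dose, 3.0 µM nominal final compound concentration | Material: Human OTR in CHO cells | Technique: Kinetic Fluo-8 calcium fluorescence | Benchmarks: EC15 oxytocin alone as 0%, 75 nM oxytocin as 100% | Probe or stimulus: Oxytocin at about EC15, sub-maximal agonist stimulus | Incubation: Compound 6 min at room temperature before oxytocin, 100 s read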
TAAR1 ag conf = human TAAR1 agonism, confirmed; CHO RD-HGA16 TAAR1, Fluo-8 calcium fluorescence; scaled: DMSO 0%, maximal phenethylamine 100%; hit rate 82% among 2,400; AID 651783; shares compounds with TAAR1 agonist; activation, % at 3 µM;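 active = activation above a cutoff set at the run's mean compound activation plus 3 SD, cut at about 39% in these data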
Ga16 ag counter = counter-screen for TAAR1 agonists: nonselective agonists in parental cells; shares compounds with TAAR1 agonist; CHO-Ga16 parental, Fluo-8 calcium fluorescence; normalized to maximal ATP response, DMSO zero; activation, % at 3 µM; hit rate 50% among 2,400; AID 651787;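 active = activation above the run cutoff, the mean activation over all tested wells plus 3 SD, cut at about 12% in these data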;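 note: 0% = DMSO wells and 100% = maximal ATP response on the peak over basal ratio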
TAAR1 desens = TAAR1 response desensitization, agonist counter-screen. shares compounds with TAAR1 agonist. CHO RD-HGA16 hTAAR1, Fluo-8 calcium, beta-PEA response inhibition. inhibition, % at 3 µM. hit rate 46% among 2,400. AID 651951;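 active = inhibition above the run cutoff, the mean inhibition of all test compounds plus 3 SD, cut at about 49% in these data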;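 note: beta-PEA stimulus applied at its EC80; loss of beta-PEA calcium signal after compound pretreatment read as receptor desensitization; 0% = DMSO with beta-PEA at EC80 and 100% = DMSO alone without agonist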
Ga16 antag count = counter-screen for TAAR1 agonists: nonselective Ga16 antagonists | shares compounds with TAAR1 agonist | hit rate 39% among 2,400 | CHO-Ga16 ATP-induced calcium, Fluo-8 fluorescence | inhibition, % at 3 µM;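 active = inhibition above the plate's mean compound inhibition plus 3 SD, computed per plate, cut at about 22% in these data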;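 note: 0% = EC80 ATP with DMSO and 100% = DMSO wells without ATP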
Active calls of the source: *; nt = no result given. The list is not random: actives were taken first. Their share in the collection is about 2.3%.

SMILES	OXTR ag	TAAR1 agonist	V1R ag counter	TAAR1 antagonist	OXTR potentiate	TAAR1 ag conf	Ga16 ag counter	TAAR1 desens	Ga16 antag count
Cc1ccccc1OCCC(=O)Nc1cc(S(=O)(=O)N2CCCCC2)ccc1N1CCN(C)CC1	nt	90*	nt	49*	nt	105*	73*	78*	59*
Nc1nc(SCC(=O)NCCc2ccccc2)[nH]c(=O)c1-c1ccccc1	0	62*	1	19	-5	53*	0	13	7
COc1cc2[nH]c(C(=O)N3CCc4ccccc43)cc2c(OC)c1OC	-1	2	0	13	2	nt	nt	nt	nt
O=C1CCCCC1CCS(=O)(=O)NCc1ccccc1 (centres undefined)	nt	-1	nt	9	nt	nt	nt	nt	nt
CC(CCCN1CCCC1)Nc1ccnc2cc(Cl)ccc12 (centres undefined)	nt	0	nt	-2	nt	nt	nt	nt	nt
Cc1ccc(C(=O)Nn2c(O)c(C=C3N=c4ccccc4=N3)sc2=S)cc1	1	54*	1	35	-10	52*	3	59*	23*
CCc1ccccc1NC(=O)Nc1ccc2c(c1)OCO2	-1	64*	1	43	-7	2	5	3	9
O=C(Nc1ccncc1)Nc1ccc(F)cc1F	1	47*	0	-13	-7	71*	1	16	-3
CN(C[C@@H](CC1CCCCC1)N(C[C@H](Cc1ccccc1)N(CCc1ccccc1)N=O)N=O)N=O	1	60*	1	7	-7	94*	2	36	-4
CCn1c(C)nc2cc(C(=O)NNC(=S)Nc3ccc(Cl)cc3)ccc21	0	54*	0	2	0	61*	4	33	9
CCOC(=O)c1ccc(NC(=S)NCCc2ccccc2F)cc1	7	70*	8	37	-7	89*	11	86*	33*
O=C(N/C(=C\c1cccc([N+](=O)[O-])c1)C(=O)N1CCOCC1)c1ccco1	0	0	1	4	-2	nt	nt	nt	nt
O=C(Nc1cccc(C(F)(F)F)c1)c1csc(-c2ccncc2)n1	-3	-1	-1	16	-14	nt	nt	nt	nt
COc1ccc(CCCN2CCC(CN3C(=S)NC[C@@H]3Cc3ccccc3)CC2)cc1OC	nt	-1	nt	-3	nt	nt	nt	nt	nt
O=C(Nc1cccc(Cl)c1N1CCOCC1)c1ccco1	0	0	0	-1	-7	nt	nt	nt	nt
CN(C)N1C(=O)C2C3C=CC(O3)C2C1=O (centres undefined)	nt	1	nt	-8	nt	nt	nt	nt	nt
O=C(Nc1cc(F)c(Br)cc1F)c1ccc(Cl)cc1	-3	91*	-1	70*	-8	1	8	0	11
COc1ccc(S(=O)(=O)N2CCOCC2)cc1NC(=O)CN1C(=O)NC2(CCCC2)C1=O	1	3	1	-19	-9	nt	nt	nt	nt
COc1cccc(C(=O)Nc2ccc(-n3nncc3C(C)(C)C)cc2)c1	2	3	5	-5	-25	nt	nt	nt	nt
Cc1c(Cl)cccc1-c1ccc(/C=N/n2cnnc2)o1	1	47*	0	-19	-5	38*	19*	12	13
Cc1nn(-c2ccccc2)c(Cl)c1C1C(C#N)=C(N)Oc2c1c(C)nn2-c1ccccc1 (centres undefined)	1	61*	0	25	-1	58*	34*	36	25*
CCC(C)(C)C(=O)Nc1ncc(S(=O)(=O)c2ccc([N+](=O)[O-])cc2)s1	33*	104*	22*	39	-23	76*	52*	52*	41*
Cc1cc(C)nc(SCCC(=O)Nc2ccccc2Cl)n1	0	0	1	-18	-12	nt	nt	nt	nt
COc1ccccc1-n1c(=S)[nH]c2c(sc(=S)n2-c2ccccc2C)c1=O	5	4	1	-28	-5	nt	nt	nt	nt
Nc1nonc1-n1nnc(C(=O)N/N=C/c2cccs2)c1-c1ccc2c(c1)OCO2	35*	141*	52*	66*	-12	122*	81*	65*	28*
